From ChEMBL document CHEMBL4706770, “SD-91 as A Potent and Selective STAT3 Degrader Capable of Achieving Complete and Long-Lasting Tumor Regression” (ACS Med Chem Lett, 2021)
pKd: −log10 of the molar value. Calls of active or inactive are those of the source. The rule behind the calls is not given here.

How the values were obtained:
[1] = Drug metabolism buffer pH 4 assessed as conversion to 5-amino-4-(4-(8-((5S,8S,10aR)-8-((S)-5-amino-1-(benzhydrylamino)-1,5-dioxopentan-2-ylcarbamoyl)-6-oxo-5-(5-(phosphonocarbonyl)-1H-indole-2-carboxamido)octahydropyrrolo[1,2-a][1,5]diazocin-3(4H)-yl)-8-oxooct-1-ynyl)-1-oxoisoindolin-2-yl)-5-oxopentanoic acid measured upto 100 hrs by LC/MS/MS analysis; details: time hrs <=100
Summary of the method: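 Parent compound incubated in buffer at pH 4 or pH 8, at room temperature or 37 °C. Percentages of the parent, the hydrolysis product and the glutarimide ring-opened product followed over time, up to 96 h.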

[2] = Drug uptake in SCID mouse xenografted with human MOLM16 cells assessed as (2-(((5S,8S,10aR)-8-(((S)-5-amino-1-(benzhydrylamino)-1,5-dioxopentan-2-yl)carbamoyl)-3-(8-(2-(2,6-dioxopiperidin-3-yl)-1-oxoisoindolin-4-yl)oct-7-yno yl)-6-oxodecahydropyrrolo[1,2-a][1,5]diazocin-5-yl)carbamoyl)-1H-indole-5-carbonyl)phosphonic acid level in plasma at 50 mg/kg, iv measured after 6 hrs by LC-MS/MS; type: ADME, organism-based; details: in vivo
Summary of the method: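 SCID mice bearing MOLM-16 xenografts given a single iv dose of 50 mg/kg. Concentrations of parent and hydrolysis product measured in plasma (ng/mL) and tumor tissue (ng/g) at 1, 6 and 24 h.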

[3] = biological target: T1, Signal transducer and activator of transcription 5B (Homo sapiens, UniProt P51692); assay: Binding affinity to human recombinant STAT5B assessed as dissociation constant incubated for 15 mins by biolayer interferometry
T1 sequence (P51692 whole entry): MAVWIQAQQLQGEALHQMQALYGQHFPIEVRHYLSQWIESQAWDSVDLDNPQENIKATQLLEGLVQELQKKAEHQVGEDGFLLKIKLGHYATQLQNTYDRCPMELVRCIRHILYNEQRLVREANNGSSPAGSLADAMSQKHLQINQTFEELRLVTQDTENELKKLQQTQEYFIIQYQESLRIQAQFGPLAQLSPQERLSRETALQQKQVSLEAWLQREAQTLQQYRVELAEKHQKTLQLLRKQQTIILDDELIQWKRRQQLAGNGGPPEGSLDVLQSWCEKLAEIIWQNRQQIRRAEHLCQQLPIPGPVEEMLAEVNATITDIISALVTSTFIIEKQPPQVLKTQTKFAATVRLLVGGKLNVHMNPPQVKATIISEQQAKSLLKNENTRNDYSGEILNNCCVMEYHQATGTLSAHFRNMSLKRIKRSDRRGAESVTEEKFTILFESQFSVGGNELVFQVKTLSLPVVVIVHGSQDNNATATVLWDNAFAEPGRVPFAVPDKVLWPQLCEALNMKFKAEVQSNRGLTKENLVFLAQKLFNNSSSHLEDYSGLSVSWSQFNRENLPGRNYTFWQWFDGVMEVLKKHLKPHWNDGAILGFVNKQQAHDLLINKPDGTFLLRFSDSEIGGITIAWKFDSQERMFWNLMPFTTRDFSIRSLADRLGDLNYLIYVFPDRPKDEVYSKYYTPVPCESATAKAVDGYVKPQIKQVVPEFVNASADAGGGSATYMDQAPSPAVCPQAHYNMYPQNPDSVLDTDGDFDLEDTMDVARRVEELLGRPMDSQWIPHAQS
Summary of the method: (§1)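 Biolayer interferometry with recombinant human STAT1, STAT2, STAT3, STAT4, STAT5A, STAT5B or STAT6 proteins containing their SH2 domain. Compound run in 2× serial dilutions from 200 nM. Kd taken from steady-state fitting of equilibrium responses against concentration using a 1:1 binding model.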

[4] = biological target: T2, Signal transducer and activator of transcription 5A (Homo sapiens, UniProt P42229); assay: Binding affinity to human recombinant STAT5A assessed as dissociation constant incubated for 15 mins by biolayer interferometry; summary of the method: as §1
T2 sequence (P42229 whole entry): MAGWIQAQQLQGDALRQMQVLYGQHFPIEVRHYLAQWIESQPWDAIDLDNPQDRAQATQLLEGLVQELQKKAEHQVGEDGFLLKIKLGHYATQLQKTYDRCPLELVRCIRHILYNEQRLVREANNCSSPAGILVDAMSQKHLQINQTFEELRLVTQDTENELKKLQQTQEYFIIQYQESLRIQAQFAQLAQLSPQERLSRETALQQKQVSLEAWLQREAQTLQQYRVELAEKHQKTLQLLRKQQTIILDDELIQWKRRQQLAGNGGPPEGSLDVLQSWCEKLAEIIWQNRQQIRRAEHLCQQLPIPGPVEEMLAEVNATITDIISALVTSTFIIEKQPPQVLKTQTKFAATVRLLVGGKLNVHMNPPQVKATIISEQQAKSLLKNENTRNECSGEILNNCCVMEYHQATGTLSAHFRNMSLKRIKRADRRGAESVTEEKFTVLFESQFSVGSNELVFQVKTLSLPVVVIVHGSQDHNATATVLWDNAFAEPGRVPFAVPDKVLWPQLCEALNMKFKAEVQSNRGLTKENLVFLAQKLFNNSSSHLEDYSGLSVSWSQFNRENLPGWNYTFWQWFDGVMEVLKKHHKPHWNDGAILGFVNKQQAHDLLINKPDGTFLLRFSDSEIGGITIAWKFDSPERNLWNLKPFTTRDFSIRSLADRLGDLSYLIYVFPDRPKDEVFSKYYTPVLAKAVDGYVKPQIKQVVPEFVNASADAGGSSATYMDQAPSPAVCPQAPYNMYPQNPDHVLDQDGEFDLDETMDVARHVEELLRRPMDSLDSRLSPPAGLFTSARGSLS

[5] = system: Mus musculus; assay: In vivo induction of STAT3 degradation in SCID mouse xenografted with human SU-DHL-1 cells assessed as reduction in total STAT3 level in tumor tissue at 50 mg/kg, iv measured after 24 hrs by immunoblotting analysis; type: functional, organism-based
Summary of the method: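 SCID mice bearing MOLM-16 or SU-DHL-1 xenografts given a single iv dose of 50 mg/kg or dosing vehicle. Tumor lysates immunoblotted for p-STAT3 Y705 and total STAT3 at time points up to 48 h (MOLM-16) and 24 h (SU-DHL-1).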

[6] = Stability of the compound in PEG400/phosphate buffer saline measured upto 100 hrs by LC/MS/MS analysis; type: physicochemical
Summary of the method: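 Compound incubated at room temperature in dosing vehicle (10% PEG400/90% phosphate buffered saline); percentages of parent and conversion products determined at time points up to 96 h.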

Q: Which Drug metabolism [1] does the source give for `NC(=O)CC[C@H](NC(=O)[C@@H]1CC[C@@H]2CCN(C(=O)CCCCCC#Cc3cccc4c3CN(C3CCC(=O)NC3=O)C4=O)C[C@H](NC(=O)c3cc4cc(C(F)(F)P(=O)(O)O)ccc4[nH]3)C(=O)N21)C(=O)NC(c1ccccc1)c1ccccc1` (stereo partly specified) here?
A: Metabolite not detected

Q: And the Drug uptake [2]?
A: 25560 ng/mL

Q: With `NC(=O)CC[C@H](NC(=O)[C@@H]1CC[C@@H]2CCN(C(=O)CCCCCC#Cc3cccc4c3CN(C3CCC(=O)NC3=O)C4=O)C[C@H](NC(=O)c3cc4cc(C(=O)P(=O)(O)O)ccc4[nH]3)C(=O)N21)C(=O)NC(c1ccccc1)c1ccccc1` (stereo partly specified) as the compound, how does the pKd [3] read?
A: < 8.00

Q: And the pKd [4]?
A: < 8.00

Q: And the Activity [5]?
A: Active

Q: What about the Stabilty [6] of the same compound?
A: Stable
